sPLA2-III inh: Blocks human group III sPLA2 activity; 0.56% of 370,000 active; AID 743126; inhibition, % at 12.2 µM; QFRET BODIPY PC-A2 liposome hydrolysis, fluorescence; Q9NZ20;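 active = inhibition above mean plus 3 SD of compounds lying within the high and low control bounds, cut at about 19% in these data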
DAGLB inh: blocks human DAGLB lipase activity. Q8NCG7. HEK293T DAGLB membrane lysate, EnzChek fluorogenic substrate. inhibition, % at 5.17 µM. 0.059% of 340,000 active. AID 504411; in the data active = inhibition above about 34%
PLCg1 inh: inhibitors of human phospholipase C gamma1; P19174; AID 720700; purified PLC-gamma1, fluorogenic substrate, fluorescence; inhibition, % at 12.2 µM; 0.84% of 370,000 active
PLC-beta3 inh: inhibitors of human phospholipase C beta3 | Q01970 | AID 720704 | 0.18% of 370,000 active | inhibition, % at 12.2 µM | Purified PLC-beta3, fluorogenic substrate, fluorescence; in the data active = inhibition above about 11%
Tb MetRS inh: blocks T. brucei methionyl-tRNA synthetase activity; purified T. brucei MetRS, ATP depletion, Kinase-Glo luminescence; inhibition, % at 11.9 µM; 0.4% of 360,000 active; AID 624268;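 active = inhibition above a per-plate cutoff of the control wells' mean inhibition plus 3 SD, cut at about 5.5% in these data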
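technique = Kinase-Glo luminescence, ATP depletion format | system = purified MetRS (methionyl-tRNA synthetase) enzyme from Trypanosoma brucei | timing = 15 min preincubation, 2 h reaction, all 25 °C | evaluation = percent inhibition versus plate control medians | dosing = single dose, 11.9 µM final nominal, 0.9% final DMSO | also added = substrates ATP, L-methionine and bulk Escherichia coli tRNA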
PLCgamma1 ctr: inhibits human PLC-gamma1 in PLC-beta3 counter-screen; shares compounds with PLCg1 inh; purified PLC-gamma1, fluorogenic substrate, fluorescence; inhibition, % at 12.3 µM; 3.1% of 3,300 active; AID 743258
PLCbeta3 conf: human PLC-beta3 inhibition, confirmation; inhibition, % at 12.3 µM; purified PLC-beta3, fluorogenic substrate fluorescence; 1% of 3,300 active; shares compounds with PLCg1 inh; AID 743261; in the data active = inhibition above about 11%
A number is an active result; n = inactive; x = not tested or not shown. Sampled rows, rich in hits. Any-hit rate of the full collection: about 1.9%. Rule as the data show it, unless noted: active = inhibition above about 9.5%; inactive = the rest.

SMILES | sPLA2-III inh | DAGLB inh | PLCg1 inh | PLC-beta3 inh | Tb MetRS inh | PLCgamma1 ctr | PLCbeta3 conf
CCCn1c(SCC(=O)NCC)nc2sc3c(c2c1=O)CCC3 | n | n | 9.6 | n | n | n | n
O=C1C2C(CC3c4ccccc4CCN32)CN1c1ccccc1 (stereo not given) | n | x | n | n | x | x | x
O=C(/C=C(\Nc1cccc(OC(F)F)c1)c1ccccc1)c1ccccc1 | n | x | n | n | x | x | x
Cc1c(C(=O)N2CC3(CC(c4cccc(NC(=O)[C@H]5CCC(=O)N5)c4)=NO3)C[C@@H]2C(N)=O)cc([N+](=O)[O-])cc1[N+](=O)[O-] (stereo not given in full) | n | n | n | n | n | x | x
O=C(Cn1ccc([N+](=O)[O-])n1)Nc1nccs1 | n | n | 9.6 | n | n | n | n
CCOC(=O)C1(CCOc2ccccc2)CCN(Cc2ccc(OC)c(O)c2)CC1 | n | n | 10.3 | n | n | n | n
COCCn1c(C)cc(C(=O)COC(=O)c2ccc(Br)o2)c1C | n | n | 10.2 | n | n | n | n
O=C(/C=C/c1ccc(Cl)cc1)N1CCN(c2c(Cl)cccc2[N+](=O)[O-])CC1 | n | n | 17 | n | n | n | n
CC1CCCCN1S(=O)(=O)c1ccc(N(C(=O)c2cnccn2)C(C(=O)NC2CCCCC2)c2cccs2)cc1 (stereo not given) | n | n | 12.4 | n | n | n | n
COc1ccccc1NS(=O)(=O)c1cccc(C(=O)OCC(=O)NC2CC2)c1 | n | n | n | n | n | x | x
O=C(Nc1ccccc1Cl)O[C@@H]1CC[C@@]23CCCN2C(=O)CCC[C@H]3C1 | n | x | n | n | x | x | x
CC(C)CC(=O)Nc1c2c(nn1-c1ccc(F)cc1)CSC2 | n | n | n | 12.4 | n | n | n
COc1ccc(C2Nc3ccccc3C(=O)N2Cc2ccc(C)o2)cc1COc1c(C)cccc1C (stereo not given) | n | x | n | n | x | x | x
CCC[C@H]1[C@@H](OC(=O)NC(CC)CC)CC[C@@]23CCCN2C(=O)CCC[C@@H]13 | n | x | n | n | x | x | x
Cc1ccc(/C=C/C(=O)O)cc1S(=O)(=O)Nc1ccccc1C(=O)O | n | n | 11.2 | n | n | n | n
CCCOc1ccccc1OCC(=O)Nc1cc(Cl)ccc1-n1cncn1 | n | n | 11 | n | n | n | n
O=C(Nc1cccnc1)C12CC3CC(CC(C3)C1)C2 | n | n | n | 11 | n | n | n
C=C(C)C(=O)Nc1cccc(C2=NOC3(C2)C[C@@H](C(N)=O)N(C(=O)c2cc([N+](=O)[O-])cc([N+](=O)[O-])c2C)C3)c1 (stereo not given in full) | n | n | 10.0 | n | n | n | n
COc1ccccc1NC(=O)c1ccccc1S(=O)(=O)c1ccc([N+](=O)[O-])cc1 | n | n | 9.8 | n | n | n | n
C=CCNC1=C(Cl)C(=O)N(Cc2ccccc2)C1=O | n | n | n | n | n | x | x
COc1ccc(CCN2CCC(CN3C(=S)NC[C@@H]3Cc3ccccc3)CC2)cc1OC | n | x | n | n | x | x | x
COC(=O)CC#C[C@H](C)[C@@H](NS(C)(=O)=O)C(C)(C)COCc1ccccc1 | n | x | n | n | x | x | x
O=C1C=C(O)c2c(O)cc(O)c(O)c2C1=O | n | n | 31 | 15 | n | n | n
COc1ccc(N2CCN(CCNS(=O)(=O)c3c(C(C)C)cc(C(C)C)cc3C(C)C)CC2)cc1 | n | x | n | n | x | x | x
O=C(Nc1ccnn1C1CCN(CCCC2CCCC2)CC1)c1ccccc1Cl | n | n | 11 | n | n | n | n
SMILES | sPLA2-III inh | DAGLB inh | PLCg1 inh | PLC-beta3 inh | Tb MetRS inh | PLCgamma1 ctr | PLCbeta3 conf
CCCn1c(N2CCC(Cc3ccccc3)CC2)nc2c1c(=O)[nH]c(=O)n2C | n | n | 11.6 | n | n | n | n
CCOC(=O)C1=CCN(S(=O)(=O)c2ccc(Cl)cc2)C1c1cccc(F)c1 (stereo not given) | n | x | n | n | x | x | x
O=C(Cc1ccccc1)N1CCN(C(=O)c2ccco2)CC1 | n | n | n | n | n | x | x
COC(=O)C1=C(C)N(Cc2cccc(C(F)(F)F)c2)C(=NCc2ccc(OC)cc2)NC1c1cccc(F)c1 (stereo not given) | n | x | n | n | x | x | x
CCC(=O)Nc1cccc(NC(=S)NC(=O)c2ccccc2C)c1 | n | n | 9.9 | n | n | n | n
O=C(NCCCN1CCCC1=O)Nc1ccccc1F | n | n | 11 | n | n | n | n
CC(=O)Nc1ccc(S(=O)(=O)NCC2CCN(C(=O)C(=O)c3cc4ccccc4o3)CC2)cc1 | n | x | n | n | x | x | x
COc1ccc(S(=O)(=O)Nc2ccc(C)cc2)cc1N(C)S(=O)(=O)c1ccc(Cl)cc1 | n | n | 11 | n | n | n | n
O=C(CSc1nnc(-c2ccc(Cl)cc2Cl)n1C1CCCCC1)N1CCCC1 | n | n | 11 | n | n | n | n
CCCCC(=O)NC(c1ccc(N(CC)CC)cc1)c1ccc2cccnc2c1O (stereo not given) | n | n | n | n | n | x | x
CCN(C(=O)C1CCN(c2ncccn2)CC1)c1ccccc1 | n | x | n | n | x | x | x
O=C(NCCCN1CCCCC1)C1CCC(CNS(=O)(=O)c2cccc3nsnc23)CC1 (stereo not given) | n | n | 10.3 | n | n | n | n
Cc1onc(-c2ccccc2)c1-c1n[nH]c(=S)n1-c1ccc(C(=O)O)cc1 | n | n | n | n | n | x | x
C=C(C)C(=O)Nc1cccc(C2=NOC3(C2)C[C@H](C(N)=O)N(C(=O)/C=C/C)C3)c1 (stereo not given in full) | n | n | 11.5 | n | n | n | n
C[C@@H]1CN(c2ccc(N3CCN(C(=O)OC(C)(C)C)C[C@@H]3C)cc2C#N)CCN1Cc1ccccc1 | n | x | n | n | x | x | x
CCOCCn1c(C(C)O)nc2ccccc21 (stereo not given) | n | n | 10.4 | n | n | n | n
CS(=O)(=O)N1CCN(c2ccc(NC(=O)C(c3ccccc3)c3ccccc3)cc2)CC1 | n | n | 9.6 | n | n | n | n
COc1ccc(O)c(/C=N/Nc2nc3ccccc3[nH]2)c1 | n | n | n | n | n | x | x
CCC[C@H]1[C@@H](N(C)CC2CCCCC2)CC[C@@]23CCCN2C(=O)CCC[C@@H]13 | n | x | n | n | x | x | x
Cc1cc(Br)ccc1NC(=O)CN(C)C(=O)CCSc1ccc(F)cc1 | n | n | n | n | n | x | x
CC1(Cc2ccccc2OC(F)(F)F)C(=O)Nc2ccc(-c3ccsc3)cc21 (stereo not given) | n | x | 11 | n | n | n | n
Cc1cccc(OCC(O)Cn2c(=N)n(Cc3ccccc3)c3ccccc32)c1 (stereo not given) | n | n | 12 | n | n | n | n
Cc1cc(N2CCN(C/C=C/c3ccccc3)CC2)n2ncnc2n1 | n | n | n | n | n | x | x
c1ccc(N2CCN(c3ncnc4scc(-c5cccs5)c34)CC2)cc1 | n | n | 11.1 | n | n | n | n
CCCCCCCCN1C(=O)[C@@H](CC(=O)N2CCCC2)C[C@@]2(C(=O)OC)C1=C[C@H](C(C)(C)C)O[C@@H]2C | n | x | n | n | x | x | x
C[C@H]1COc2cccc(F)c2S(=O)(=O)N1C | n | x | n | n | x | x | x
O=C1OC(Cc2ccccc2)(c2ccccc2)c2ccccc21 (stereo not given) | n | n | 11.3 | 11.1 | n | n | n
